Laboratory results: article PMC3143825 (Bioorganic & medicinal chemistry, 2011)

Legend:
[1] = target: Cell surface Hsp90 in MV4-11 leukemia cells (Homo sapiens, UniProt P07900); assay: Flow cytometry detection of cell surface Hsp90; format: cell-based; conditions: MV4-11 cells, 2 h at 37°C, SA-PE staining; D-biotin as control
[2] = tested on: Hsp90 from SKBr3 cellular extracts; assay: Fluorescence polarization; format: binding; conditions: for IC50: read-out: IC50, binding affinity for Hsp90, Hsp90 from SKBr3 cellular extracts, displacement of GM-cy3B (6 nM), 4°C, 24 h
[3] = tested on: c-Kit and IGF-IR in MDA-MB-468 cells; format: cell-based; conditions: 5 μM, 24 h
Procedure, shortened: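 MDA-MB-468 breast cancer cells kept in DME/F12 with 10% FBS, 1% L-glutamine and 1% penicillin/streptomycin at 37°C under 5% CO₂. Grown to 60–70% confluence, then exposed to test compound for 24 h. Lysed in 50 mM Tris pH 7.4, 150 mM NaCl, 1% NP-40. 10–50 μg protein run on SDS-PAGE and blotted to nitrocellulose. Probed with anti-IGF-IR (1:1000) and anti-c-Kit (1:200), then HRP secondary (1:3000), with ECL detection.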

| IC50 [2] | Compound | detection of cell surface Hsp90 [1] | fold loss in potency as compared to SNX-2112 ([2]; FP assay, SKBr3 extract) | steady-state levels of c-Kit and IGF-IR [3] |
| --- | --- | --- | --- | --- |
| 67.1 nM | Nc1ncnc2c1nc(Sc1cc3c(cc1I)OCO3)n2CCCNCCOCCOCCOCCNC(=O)CCCC[C@@H]1SC[C@@H]2NC(=O)N[C@@H]21 [Compound 7] | can detect Hsp90 expression on the surface of leukemia cells | – | – |
| 7 nM | CCNC(=O)c1noc(-c2cc(C(C)C)c(O)cc2O)c1-c1ccc(CNCCCCCCN)cc1 [Compound 10, 4-(4-((6-Aminohexylamino)methyl)phenyl)-5-(2,4-dihydroxy-5-isopropylphenyl)-N-ethylisoxazole-3-carboxamide] | – | – | – |
| 210 nM | CC1(C)CC(=O)c2c(C(F)(F)F)nn(-c3ccc(C(N)=O)c(N[C@H]4CC[C@H](N)CC4)c3)c2C1 [Compound 18, 2-(trans-4-Aminocyclohexylamino)-4-(6,6-dimethyl-4-oxo-3-(trifluoromethyl)-4,5,6,7-tetrahydro-1H-indazol-1-yl)benzamide] | – | ~14 fold | – |
| 24.7 nM | CC1(C)CC(=O)c2c(C(F)(F)F)nn(-c3ccc(C(N)=O)c(N[C@H]4CC[C@H](NC(=O)CCCCCN)CC4)c3)c2C1 [Compound 20, 2-(trans-4-(6-Aminohexanamido)cyclohexylamino)-4-(6,6-dimethyl-4-oxo-3-(trifluoromethyl)-4,5,6,7-tetrahydro-1H-indazol-1-yl)benzamide] | – | – | – |
| 22.4 nM | CC(C)NCCCn1c(Sc2cc3c(cc2I)OCO3)nc2c(N)ncnc21 [PU-H71, reference compound] | – | – | reduction in the steady-state levels |

| Compound | IC50 [2] | detection of cell surface Hsp90 [1] | fold loss in potency as compared to SNX-2112 ([2]; FP assay, SKBr3 extract) | steady-state levels of c-Kit and IGF-IR [3] |
| --- | --- | --- | --- | --- |
| CCNC(=O)c1noc(-c2cc(C(C)C)c(O)cc2O)c1-c1ccc(CN2CCOCC2)cc1 [NVP-AUY922, reference compound] | 4.1 nM | – | – | – |
